Reference: ChEMBL document CHEMBL3227991, “5-Iminodaunorubicin. Reduced cardiotoxic properties in an antitumor anthracycline” (J Med Chem, 1979)

Tests used:
[1] = test system: P388; experiment: Antitumor activity against mouse P388 cells allografted in mouse assessed as increase in survival time at 6.25 mg/kg administered as qd for 1 to 9 days relative to control; type: functional
Outline: (§1)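 Transplanted P388 leukemia or B16 melanoma in mice, dosed on a schedule of nine daily doses (qd 1-9). Efficacy was the increase in survival time of treated versus control animals (% T/C), from single tests.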

[2] = test system: B16; experiment: Antitumor activity against mouse B16 cells allografted in mouse assessed as increase in survival time at 6.25 mg/kg administered as qd for 1 to 9 days relative to control; type: functional; outline: as §1
[3] = test system: P388; experiment: Antitumor activity against mouse P388 cells allografted in mouse assessed as increase in survival time at 4 mg/kg, ip administered as single dose for every 4 days up to 13 days relative to control; type: functional; settings: route intraperitoneal
Outline: (§2)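 Mice received ip P388 leukemia cells on day 0. Disease was left to progress and ip dosing was delayed to days 5, 9 and 13. Survival time of treated relative to control mice was expressed as % T/C, with ≥125 defined as active. Values are means of repeated tests (27 for reference agents, duplicate for others).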

[4] = test system: P388; experiment: Antitumor activity against mouse P388 cells allografted in mouse assessed as increase in survival time at 2 mg/kg, ip administered as single dose on day 5, 9 and 13 relative to control; type: functional; settings: route intraperitoneal; outline: as §2
[5] = organism: Rattus norvegicus; experiment: Cardiotoxicity in rat assessed as minimum cumulative drug dose causing electrocardiographic changes; type: toxicity, organism-based; settings: in vivo
Outline: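 Zbinden cardiotoxicity test in rats; endpoint is the minimum cumulative dose producing significant electrocardiographic changes, expressed in mg/kg.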

[6] = test system: Salmonella typhimurium; experiment: Genotoxicity in Salmonella typhimurium 8907 assessed as number of revertants by Ames test in presence of S9 fraction; type: toxicity, organism-based; settings: salmonella enterica subsp. enterica serovar typhimurium
[7] = test system: Calf thymus DNA; experiment: Binding affinity to calf thymus DNA assessed as change in melting temperature; type: nucleic-acid assay; settings: Bos taurus
Outline: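 Thermal denaturation of isolated helical DNA in 0.010 M phosphate buffer, pH 7.0, with 10⁻⁵ M EDTA and 5% Me₂SO to solubilize compounds; read-out is the increase in melting temperature (ΔTm, °C).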

[8] = test system: L1210; experiment: Inhibition of DNA synthesis in mouse L1210 cells; type: functional; settings: read-out: ED50 (the source's name)
[9] = test system: L1210; experiment: Inhibition of RNA synthesis in mouse L1210 cells; type: functional; settings: read-out: ED50 (the source's name)
[10] = test system: P388; experiment: Antitumor activity against mouse P388 cells allografted in mouse assessed as increase in survival time at 1.56 mg/kg, ip administered as qd for 1 to 9 days relative to control; type: functional; settings: route intraperitoneal
[11] = test system: P388; experiment: Antitumor activity against mouse P388 cells allografted in mouse assessed as increase in survival time at 0.78 mg/kg, ip administered as qd for 1 to 9 days relative to control; type: functional; settings: route intraperitoneal
[12] = test system: P388; experiment: Antitumor activity against mouse P388 cells allografted in mouse assessed as increase in survival time at 0.39 mg/kg, ip administered as qd for 1 to 9 days relative to control; type: functional; settings: route intraperitoneal
[13] = test system: P388; experiment: Antitumor activity against mouse P388 cells allografted in mouse assessed as increase in survival time at 0.2 mg/kg, ip administered as qd for 1 to 9 days relative to control; type: functional; settings: route intraperitoneal
[14] = test system: P388; experiment: Antitumor activity against mouse P388 cells allografted in mouse assessed as increase in survival time at 16 mg/kg, ip administered as single dose on day 5, 9 and 13 relative to control; type: functional; settings: route intraperitoneal; outline: as §2
[15] = test system: P388; experiment: Antitumor activity against mouse P388 cells allografted in mouse assessed as increase in survival time at 8 mg/kg, ip administered as single dose on day 5, 9 and 13 relative to control; type: functional; settings: route intraperitoneal; outline: as §2
[16] = test system: P388; experiment: Antitumor activity against mouse P388 cells allografted in mouse assessed as increase in survival time at 24 mg/kg, ip administered as single dose on day 5, 9 and 13 relative to control; type: functional; settings: route intraperitoneal; outline: as §2
[17] = test system: P388; experiment: Antitumor activity against mouse P388 cells allografted in mouse assessed as increase in survival time at 12 mg/kg, ip administered as single dose on day 5, 9 and 13 relative to control; type: functional; settings: route intraperitoneal; outline: as §2
[18] = test system: P388; experiment: Antitumor activity against mouse P388 cells allografted in mouse assessed as increase in survival time at 6 mg/kg, ip administered as single dose on day 5, 9 and 13 relative to control; type: functional; settings: route intraperitoneal; outline: as §2
[19] = test system: P388; experiment: Antitumor activity against mouse P388 cells allografted in mouse assessed as increase in survival time at 3 mg/kg, ip administered as single dose on day 5, 9 and 13 relative to control; type: functional; settings: route intraperitoneal; outline: as §2
[20] = test system: P388; experiment: Antitumor activity against mouse P388 cells allografted in mouse assessed as increase in survival time at 1.5 mg/kg, ip administered as single dose on day 5, 9 and 13 relative to control; type: functional; settings: route intraperitoneal; outline: as §2
[21] = test system: Salmonella typhimurium; experiment: Genotoxicity in Salmonella typhimurium TA98 assessed as number of revertants by Ames test; type: toxicity, organism-based; settings: salmonella enterica subsp. enterica serovar typhimurium
Outline: (§3)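 Ames reversion in S. typhimurium TA98, run with and without microsomal activation; doses up to a maximum of 32 μg/plate; four determinations; mutagenicity given as revertants/nmol.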

[22] = test system: Salmonella typhimurium; experiment: Genotoxicity in Salmonella typhimurium TA98 assessed as number of revertants by Ames test in presence of microsomal activation; type: toxicity, organism-based; settings: salmonella enterica subsp. enterica serovar typhimurium; outline: as §3
[23] = test system: Salmonella typhimurium; experiment: Genotoxicity in Salmonella typhimurium TA98 at 32 ug/plate by Ames test; type: toxicity, organism-based; settings: salmonella enterica subsp. enterica serovar typhimurium; outline: as §3
[24] = test system: Salmonella typhimurium; experiment: Genotoxicity in Salmonella typhimurium TA98 assessed as number of revertants by Ames test in absence of microsomal activation; type: toxicity, organism-based; settings: salmonella enterica subsp. enterica serovar typhimurium; outline: as §3
[25] = test system: Salmonella typhimurium; experiment: Genotoxicity in Salmonella typhimurium TA100 by Ames test; type: toxicity, organism-based; settings: salmonella enterica subsp. enterica serovar typhimurium
[26] = test system: B16; experiment: Antitumor activity against mouse B16 cells allografted in mouse assessed as increase in survival time at 2 mg/kg, ip administered as qd for 1 to 9 days relative to control; type: functional; settings: route intraperitoneal
Outline: (§4)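 B16 melanoma in mice. Treatment was given as nine daily doses, as a single dose on day 1, or as a single dose delayed to day 5. Activity was taken as the increase in survival time of treated versus control animals (% T/C).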

[27] = test system: B16; experiment: Antitumor activity against mouse B16 cells allografted in mouse assessed as increase in survival time at 6.25 mg/kg, ip administered as single dose on day 1 relative to control; type: functional; settings: route intraperitoneal; outline: as §4
[28] = test system: B16; experiment: Antitumor activity against mouse B16 cells allografted in mouse assessed as increase in survival time at 12.5 mg/kg, ip administered as single dose on day 5 relative to control; type: functional; settings: route intraperitoneal; outline: as §4
[29] = test system: P388; experiment: Antitumor activity against mouse P388 cells allografted in mouse assessed as increase in survival time at 4 mg/kg, ip administered as qd for 1 to 9 days relative to control; type: functional; settings: route intraperitoneal
[30] = test system: P388; experiment: Antitumor activity against mouse P388 cells allografted in mouse assessed as increase in survival time at 2 mg/kg, ip administered as qd for 1 to 9 days relative to control; type: functional; settings: route intraperitoneal
[31] = test system: P388; experiment: Antitumor activity against mouse P388 cells allografted in mouse assessed as increase in survival time at 1 mg/kg, ip administered as qd for 1 to 9 days relative to control; type: functional; settings: route intraperitoneal
[32] = test system: P388; experiment: Antitumor activity against mouse P388 cells allografted in mouse assessed as increase in survival time at 0.5 mg/kg, ip administered as qd for 1 to 9 days relative to control; type: functional; settings: route intraperitoneal
[33] = test system: Salmonella typhimurium; experiment: Genotoxicity in Salmonella typhimurium 908 assessed as number of revertants by Ames test; type: toxicity, organism-based; settings: salmonella enterica subsp. enterica serovar typhimurium
[34] = test system: Salmonella typhimurium; experiment: Genotoxicity in Salmonella typhimurium TA98 at >8 ug/plate by Ames test; type: toxicity, organism-based; settings: salmonella enterica subsp. enterica serovar typhimurium
[35] = test system: Salmonella typhimurium; experiment: Genotoxicity in Salmonella typhimurium TA100 assessed as number of revertants by Ames test; type: toxicity, organism-based; settings: salmonella enterica subsp. enterica serovar typhimurium

Compound | T/C [3] [%] | T/C [4] [%] | MTC [5] [mg/kg] | ΔTm [7] [°C] | EC50 [8] [nM] | EC50 [9] [nM] | T/C [10] [%] | T/C [11] [%] | T/C [12] [%] | T/C [13] [%] | T/C [14] [%] | T/C [15] [%] | Activity [21] [revertants/nmol] | further results
COc1cccc2c1C(=O)c1c(O)c3c(c(O)c1C2=O)C[C@@](O)(C(N)=O)C[C@@H]3O[C@H]1C[C@H](N)[C@H](O)[C@H](C)O1.Cl |  |  |  |  |  |  |  |  |  |  |  |  |  | T/C [1]: 151%; T/C [2]: 161%
COc1cccc2c1C(=O)c1c(O)c3c(c(O)c1C2=O)C[C@@](O)(C(=O)CO)C[C@@H]3O[C@H]1C[C@H](N)[C@H](O)[C@H](C)O1 [DOXORUBICIN] | 146 | 130 | 11 | 13.4 | 1500 | 700 | 176 | 197 | 174 | 160 | 120 | 159 |  | Activity [6]: 108 revertants/nmol
COc1cccc2c1C(=N)c1c(O)c3c(c(O)c1C2=O)C[C@@](O)(C(C)=O)C[C@@H]3O[C@H]1C[C@H](N)[C@H](O)[C@H](C)O1.Cl |  |  | 64 | 6.25 | 1600 | 1300 |  |  |  |  |  |  | 1 | T/C [16]: 126%; T/C [17]: 116%; T/C [18]: 124%; T/C [19]: 130%; T/C [20]: 126%; Activity [22]: 0 nmol; Activity [23]: Non-toxic; Activity [24]: 0 nmol; Activity [25]: Non-toxic; T/C [26]: 222%; T/C [27]: 173%; T/C [28]: 122%; T/C [29]: 153%; T/C [30]: 170%; T/C [31]: 164%; T/C [32]: 145%
COc1cccc2c1C(=O)c1c(O)c3c(c(O)c1C2=O)C[C@@](O)(C(C)=O)C[C@@H]3O[C@H]1C[C@H](N)[C@H](O)[C@H](C)O1.Cl [DAUNORUBICIN HYDROCHLORIDE] | 128 | 126 | 14 |  | 1000 | 300 | 148 | 160 | 153 | 144 | 126 | 132 | 100 | Activity [33]: 356 revertants/nmol; Activity [34]: Toxic; Activity [35]: 0.5 revertants/nmol
